Source: ChEMBL document CHEMBL4152239, “Design, synthesis and structure-activity relationship studies of GPR40 agonists containing amide linker” (Eur J Med Chem, 2018)
Active and inactive are the calls of the source. No cut-off for these calls is given here.

What was measured:
[1] = Ratio of drug uptake in rat brain to plasma; format: ADME; settings: read-out: BPR
[2] = molecular target: Free fatty acid receptor 1 (Homo sapiens, UniProt O14842); assay: Agonist activity at human GPR40 expressed in HEK293 cells assessed as increase in calcium mobilization by Fluo-8 dye based fluorescence assay; format: functional, cell-based
[3] = Half life in mouse liver microsomes at 0.1 mM in presence of NADPH by LC-MS analysis; format: ADME, microsome
[4] = Half life in human liver microsomes at 0.1 mM in presence of NADPH by LC-MS analysis; format: ADME, microsome
[5] = Apparent permeability across apical to basolateral side in human Caco2 cells by LC-MS analysis; format: ADME, cell-based; settings: caco-2
[6] = molecular target: Free fatty acid receptor 1 (Rattus norvegicus, UniProt Q8K3T4); assay: Agonist activity at rat GPR40; format: functional
[7] = Ratio of drug uptake in ICR mouse liver to plasma at 30 mg/kg, po measured at 1 hr by LC-MS analysis; format: ADME, organism-based
Procedure, shortened: (§1)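 Male ICR mice received 30mg/kg orally, n = 3. Mice were sacrificed at 0.75 h or 1 h depending on compound. Total drug in brain or liver was divided by plasma drug to give the distribution ratio.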

[8] = Efflux ratio of permeability from […] in human Caco2 cells by LC-MS analysis; format: ADME, cell-based; settings: caco-2
[9] = Ratio of drug uptake in ICR mouse brain to plasma at 30 mg/kg, po measured at 1 hr by LC-MS analysis; format: ADME, organism-based; settings: read-out: BPR; procedure, shortened: as §1
[10] = AUC (0 to 8 hrs) in ICR mouse at 30 mg/kg, po by LC-MS analysis; format: ADME, organism-based; design: dose 30 mg/kg, time < 8 hr, route oral; settings: in vivo
Procedure, shortened: (§2)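 Male ICR mice, single oral dose of 30mg/kg, n = 3 per compound; vehicle 0.1% Tween-80 in 1% hydropropylcellulose sodium. Plasma sampled over time to derive pharmacokinetic parameters.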

[11] = molecular target: Free fatty acid receptor 1 (Mus musculus, UniProt Q76JU9); assay: Agonist activity at mouse GPR40; format: functional
[12] = Cmax in ICR mouse at 30 mg/kg, po by LC-MS analysis; format: ADME, organism-based; design: dose 30 mg/kg, route oral; settings: in vivo; procedure, shortened: as §2
[13] = Tmax in ICR mouse at 30 mg/kg, po by LC-MS analysis; format: ADME, organism-based; settings: in vivo; procedure, shortened: as §2
[14] = Half life in ICR mouse at 30 mg/kg, po by LC-MS analysis; format: ADME, organism-based; settings: in vivo; procedure, shortened: as §2
[15] = Ratio of drug uptake in ICR mouse brain to plasma at 30 mg/kg, po measured at 0.75 hrs by LC-MS analysis; format: ADME, organism-based; settings: read-out: BPR
Procedure, shortened: (§3)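 Male ICR mice (n = 3) were dosed orally at 30 mg/kg and sacrificed at a set time point. The time point depended on the compound: 0.75 h for some and 1 h for others. Total drug in brain and liver was expressed as a ratio to total plasma drug (brain-to-plasma and liver-to-plasma distribution ratios).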

[16] = Ratio of drug uptake in ICR mouse liver to plasma at 30 mg/kg, po measured at 0.75 hrs by LC-MS analysis; format: ADME, organism-based; procedure, shortened: as §3
Mus musculus = assay: Antidiabetic activity in ICR mouse assessed as reduction in blood glucose AUC (0 to 120 mins) at 100 mg/kg, po dosed 30 minutes prior to glucose challenge by OGTT; format: functional, organism-based
Procedure, shortened: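 ICR mice (n=8) received compound orally before an oral glucose load of 2.5 g/kg. […] Comparison was against vehicle control by Student's t-test.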

Sequence of Free fatty acid receptor 1 (Homo sapiens, UniProt O14842) (O14842 whole entry): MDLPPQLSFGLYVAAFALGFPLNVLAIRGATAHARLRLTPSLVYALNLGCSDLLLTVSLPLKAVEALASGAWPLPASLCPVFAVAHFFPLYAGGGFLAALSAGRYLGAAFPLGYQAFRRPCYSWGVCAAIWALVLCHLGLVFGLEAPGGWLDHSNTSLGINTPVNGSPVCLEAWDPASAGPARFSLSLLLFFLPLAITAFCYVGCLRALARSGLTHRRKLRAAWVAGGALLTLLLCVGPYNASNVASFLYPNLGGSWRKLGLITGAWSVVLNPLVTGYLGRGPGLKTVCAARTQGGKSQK
Sequence of Free fatty acid receptor 1 (Rattus norvegicus, UniProt Q8K3T4) (Q8K3T4 whole entry): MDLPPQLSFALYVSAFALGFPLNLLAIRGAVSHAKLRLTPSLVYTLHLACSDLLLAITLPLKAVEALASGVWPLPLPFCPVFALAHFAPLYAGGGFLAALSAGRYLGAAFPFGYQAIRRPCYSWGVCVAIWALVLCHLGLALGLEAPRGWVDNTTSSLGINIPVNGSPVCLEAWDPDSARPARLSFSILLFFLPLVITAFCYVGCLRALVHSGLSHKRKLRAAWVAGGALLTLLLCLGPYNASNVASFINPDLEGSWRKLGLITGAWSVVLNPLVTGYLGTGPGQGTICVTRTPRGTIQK
Sequence of Free fatty acid receptor 1 (Mus musculus, UniProt Q76JU9) (Q76JU9 whole entry): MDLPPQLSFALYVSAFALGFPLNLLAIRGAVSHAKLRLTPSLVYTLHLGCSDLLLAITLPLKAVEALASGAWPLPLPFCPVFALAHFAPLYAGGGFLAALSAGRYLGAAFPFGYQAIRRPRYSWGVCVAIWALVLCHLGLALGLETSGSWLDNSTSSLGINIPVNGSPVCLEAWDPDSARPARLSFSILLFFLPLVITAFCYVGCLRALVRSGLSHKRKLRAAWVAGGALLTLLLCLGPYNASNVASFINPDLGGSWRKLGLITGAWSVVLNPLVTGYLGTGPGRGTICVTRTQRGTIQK

For `Cc1cc(Cl)ccc1-c1cccc(COc2ccc([C@H](CC(=O)O)c3nccn3C)cc2)c1`, the Kp [1] was 0.04.
`CC#CC(CC(=O)O)c1ccc(OCc2cnc(C(=O)N3CCN(c4ccc(F)cc4)CC3)s2)cc1` (stereo not drawn) showed an EC50 [2] of 203 nM.
With `CC#CC(CC(=O)O)c1ccc(OCc2ccc(C(=O)N3CCc4ccccc4C3)cc2)cc1` (stereo not drawn) the EC50 [2] was 106 nM.
With `CC#C[C@H](CC(=O)O)c1ccc(OCc2ccc(C(=O)N3CCN(c4ccc(F)cc4)CC3)s2)cc1` the EC50 [2] was > 5000 nM.
Work on `CC#CC(CC(=O)O)c1ccc(OCc2ccc(C(=O)N3CCN(c4ccccc4[N+](=O)[O-])CC3)s2)cc1` (stereo not drawn) yielded an EC50 [2] of 94 nM.
`CC#CC(CC(=O)O)c1ccc(OCc2ccc(C(=O)N3CCN(c4cccc(F)c4)CC3)s2)cc1` (stereo not drawn) showed an EC50 [2] of 97 nM.
`Cc1nc(-c2ccc(C(F)(F)F)cc2)sc1COc1ccc([C@H](CC(=O)O)c2ccon2)cc1` showed a Kp [1] of 0.02.
`CC#CC(CC(=O)O)c1ccc(OCc2ccc(C(=O)N3CCN(c4cccc([N+](=O)[O-])c4)CC3)s2)cc1` (stereo not drawn) showed an EC50 [2] of 187 nM.
Work on `CC#CC(CC(=O)O)c1ccc(OCc2ccc(C(=O)N3CCN(C4CCCCC4)CC3)s2)cc1` (stereo not drawn) yielded an EC50 [2] of 820 nM.
In the case of `CC#CC(CC(=O)O)c1ccc(OCc2ccc(C(=O)N3CCN(c4cccnc4)CC3)s2)cc1` (stereo not drawn), the EC50 [2] is reported as 1140 nM.
`CC#CC(CC(=O)O)c1ccc(OCc2ccc(C(=O)N3CCN(c4ccc(F)cc4)CC3)o2)cc1` (stereo not drawn) showed an EC50 [2] of 308 nM.
With `CC#CC(CC(=O)O)c1ccc(OCc2ccc(C(=O)N3CCN(c4ccc(F)cc4)CC3)s2)cc1` (stereo not drawn) the EC50 [2] was 54 nM.
For `CC#CC(CC(=O)O)c1ccc(OCc2ccc(C(=O)N3CCN(c4ccccc4)CC3)s2)cc1` (stereo not drawn), the half-life at 100 µM [3] was 55 min, the EC50 [2] was 72 nM and the half-life at 100 µM [4] was 105 min.
Molecule `CC#CC(CC(=O)O)c1ccc(OCc2cnc(C(=O)NC3CCCc4ccccc43)s2)cc1` (stereo not drawn) has an EC50 [2] of 144 nM.
`CC#C[C@@H](CC(=O)O)c1ccc(OCc2ccc(C(=O)N3CCN(c4ccc(F)cc4)CC3)s2)cc1` gave a Papp A→B [5] of 20.6 ×10⁻⁶ cm/s, an EC50 [6] of 25 nM and a Kp at 1 h [7] of 15.1. For the same molecule, the Ratio [8] was 0.8, the Kp at 1 h [9] was 0.018 and the AUC(0-t) at 8 h [10] was 28400 ng·h/mL. It also gave a half-life at 100 µM [3] of 120 min, an EC50 [11] of 31 nM and a Cmax [12] of 13300 ng/mL. For the same molecule, the Tmax [13] was 48 min, the EC50 [2] was 47 nM and the half-life at 100 µM [4] was 64 min. For the same molecule, the half-life [14] was 228 min.
In the case of `CC#CC(CC(=O)O)c1ccc(OCc2ccc(C(=O)NC3CCCc4ccccc43)s2)cc1` (stereo not drawn), the EC50 [2] is reported as 109 nM.
For `CC#CC(CC(=O)O)c1ccc(OCc2ccc(C(=O)N3CCN(C)CC3)s2)cc1` (stereo not drawn), the EC50 [2] was > 5000 nM.
For `O=C(O)CC1COc2cc(OCc3ccc(C(=O)N4CCN(c5ccc(F)cc5)CC4)s3)ccc21` (stereo not drawn), the EC50 [2] was > 1670 nM.
Work on `CC#CC(CC(=O)O)c1ccc(OCc2ccc(C(=O)N3CCC4(C=Cc5ccccc54)CC3)s2)cc1` (stereo not drawn) yielded a Papp A→B [5] of 19.3 ×10⁻⁶ cm/s, a Ratio [8] of 0.3 and a half-life at 100 µM [3] of 7 min. For the same molecule, the EC50 [2] was 172 nM and the half-life at 100 µM [4] was 25 min.
Molecule `CC#CC(CC(=O)O)c1ccc(OCc2ccc(C(=O)N3CCc4ccccc4C3)o2)cc1` (stereo not drawn) has an EC50 [2] of 50 nM.
For `CC#CC(CC(=O)O)c1ccc(OCc2cnc(C(=O)N3CCc4ccccc4C3)s2)cc1` (stereo not drawn), the EC50 [2] was 531 nM.
`CC#C[C@@H](CC(=O)O)c1ccc(OCc2ccc(C(=O)N[C@H]3CCCc4ccccc43)cc2)cc1` showed a Papp A→B [5] of 15.2 ×10⁻⁶ cm/s, an EC50 [6] of 28 nM and a Ratio [8] of 1.2. For the same molecule, the Kp at 0.75 h [15] was 0.006, the AUC(0-t) at 8 h [10] was 3760 ng·h/mL and the Kp at 0.75 h [16] was 0.9. For the same molecule, the half-life at 100 µM [3] was 27 min, the EC50 [11] was 42 nM and the Cmax [12] was 3770 ng/mL. For the same molecule, the Tmax [13] was 15 min, the EC50 [2] was 39 nM and the half-life at 100 µM [4] was 214 min. The half-life [14] was 180 min.
In the case of `O=C(O)CC(c1ccc(OCc2ccc(C(=O)N3CCN(c4ccc(F)cc4)CC3)s2)cc1)C1CC1` (stereo not drawn), the EC50 [2] is reported as > 1670 nM.
Work on `CC#CC(CC(=O)O)c1ccc(OCc2ccc(C(=O)N3CCN(c4ccc(F)cc4)CC3)cc2)cc1` (stereo not drawn) yielded an EC50 [2] of 114 nM.
For `CC#CC(CC(=O)O)c1ccc(OCc2ccc(C(=O)N3CCN(c4ccc(Cl)cc4)CC3)s2)cc1` (stereo not drawn), the EC50 [2] was 133 nM.
`CC#CC(CC(=O)O)c1ccc(OCc2ccc(C(=O)N3CCCc4ccccc43)s2)cc1` (stereo not drawn) gave an EC50 [2] of 80 nM.
For `CC#CC(CC(=O)O)c1ccc(OCc2ccc(C(=O)N3CCc4ccccc4C3)s2)cc1` (stereo not drawn), the EC50 [2] was 57 nM.
With `CC#CC(CC(=O)O)c1ccc(OCc2ccc(C(=O)N3CCC4(C=Cc5ccccc54)CC3)cc2)cc1` (stereo not drawn) the Papp A→B [5] was 10.9 ×10⁻⁶ cm/s, the Ratio [8] was 0.3 and the half-life at 100 µM [3] was 6 min. The EC50 [2] was 179 nM and the half-life at 100 µM [4] was 9 min.
For `CC#CC(CC(=O)O)c1ccc(OCc2ccc(C(=O)N3CCN(c4ccc(C(C)(C)C)cc4)CC3)s2)cc1` (stereo not drawn), the EC50 [2] was 417 nM.
`CC#CC(CC(=O)O)c1ccc(OCc2ccc(C(=O)N3CCN(Cc4ccccc4)CC3)s2)cc1` (stereo not drawn) gave an EC50 [2] of 155 nM.
For `CC#CC(CC(=O)O)c1ccc(OCc2ccc(C(=O)N3CCN(c4ccccc4F)CC3)s2)cc1` (stereo not drawn), the EC50 [2] was 113 nM.
With `CC#CC(CC(=O)O)c1ccc(OCc2ccc(C(=O)N3CCN(c4ccc([N+](=O)[O-])cc4)CC3)s2)cc1` (stereo not drawn) the EC50 [2] was 231 nM.
Molecule `CC#CC(CC(=O)O)c1ccc(OCc2ccc(C(=O)N3CCN(c4ccc(OC)cc4)CC3)s2)cc1` (stereo not drawn) has an EC50 [2] of 289 nM.
`O=C(O)CCc1ccc(OCc2ccc(C(=O)N3CCN(c4ccc(F)cc4)CC3)s2)cc1` gave an EC50 [2] of 610 nM.
Molecule `CC#CC(CC(=O)O)c1ccc(OCc2ccc(C(=O)NC3CCCc4ccccc43)o2)cc1` (stereo not drawn) has an EC50 [2] of 133 nM.
With `CC#C[C@@H](CC(=O)O)c1ccc(OCc2ccc(C(=O)N[C@@H]3CCCc4ccccc43)cc2)cc1` the Papp A→B [5] was 18.8 ×10⁻⁶ cm/s, the EC50 [6] was 14 nM and the Kp at 1 h [7] was 0.3. The Ratio [8] was 0.9, the Kp at 1 h [9] was 0.011 and the AUC(0-t) at 8 h [10] was 80000 ng·h/mL. The half-life at 100 µM [3] was 74 min, the Activity (Mus musculus) was “Active” and the EC50 [11] was 23 nM. For the same molecule, the Cmax [12] was 15400 ng/mL, the Tmax [13] was 72 min and the EC50 [2] was 20 nM. For the same molecule, the half-life at 100 µM [4] was 387 min and the half-life [14] was 318 min.
`CC#CC(CC(=O)O)c1ccc(OCc2ccc(C(=O)N3CCN(c4ccccn4)CC3)s2)cc1` (stereo not drawn) gave an EC50 [2] of 138 nM.
In the case of `CC#CC(CC(=O)O)c1ccc(OCc2ccc(C(=O)N3CCN(c4ccncc4)CC3)s2)cc1` (stereo not drawn), the EC50 [2] is reported as > 5000 nM.
Molecule `CC#C[C@@H](CC(=O)O)c1ccc(OCc2ccc(CN3CCC4(C=Cc5ccccc54)CC3)cc2)cc1` [LY2881835] has a Papp A→B [5] of 15 ×10⁻⁶ cm/s, a Ratio [8] of 0.4 and a Kp at 0.75 h [15] of 0.14. For the same molecule, the AUC(0-t) at 8 h [10] was 5150 ng·h/mL, the Kp at 0.75 h [16] was 2.5 and the half-life at 100 µM [3] was 2 min. The Cmax [12] was 2850 ng/mL, the Tmax [13] was 42 min and the EC50 [2] was 134 nM. For the same molecule, the half-life at 100 µM [4] was 18 min and the half-life [14] was 78 min.
In the case of `CC#CC(CC(=O)O)c1ccc(OCc2ccc(C(=O)NC3CCCc4ccccc43)cc2)cc1` (stereo not drawn), the EC50 [2] is reported as 42 nM.
`CC#CC(CC(=O)O)c1ccc(OCc2ccc(C(=O)N3CCN(c4ccc(C)cc4)CC3)s2)cc1` (stereo not drawn) gave an EC50 [2] of 211 nM.
